In ChEMBL document CHEMBL2321693, “Optimizing solubility and permeability of a biopharmaceutics classification system (BCS) class 4 antibiotic drug using lipophilic fragments disturbing the crystal lattice” (J Med Chem, 2013):

Columns and labels:
[1] = Efflux ratio of permeability from basolateral to apical side to apical to basolateral side in human Caco2 cells; type: ADME, cell-based; conditions: Caco-2
[2] = Apparent permeability of the compound from basolateral to apical side in human Caco2 cells by LC-MS/MS analysis; type: ADME, cell-based; conditions: Caco-2
Procedure, shortened: (§1)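 Caco-2 monolayers ([…] cells seeded on polycarbonate inserts, 0.4 μm pores), kept in 90% air/10% CO2. Transport run at 37 °C across a 6.5/7.4 pH gradient, started by adding 10 μM drug to the donor side. Papp = (ΔQ/Δt)/(A·C0), from steady-state flux, filter area and initial donor concentration. LC-MS/MS quantitation. Mean ± SD of triplicates.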

[3] = Apparent solubility of the compound in fasted state simulated intestinal fluid at pH 6.5 by shake flask method relative to ciprofloxacin; type: physicochemical; conditions: simulated gi fluid
Procedure, shortened: (§2)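 Small-scale shake flask. Excess solid in 500 μL medium (n = 3): USP pH 7.4 phosphate buffer, or pH 6.5 phosphate buffer or FaSSIF per Galia. Supernatant assayed by LC-MS/MS.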

[4] = Apparent permeability of the compound from apical to basolateral side in human Caco2 cells at pH 6.5/7.4 by LC-MS/MS analysis; type: ADME, cell-based; conditions: Caco-2, pH 6.5; procedure, shortened: as §1
[5] = Apparent solubility of the compound in phosphate buffer at pH 6.5 by shake flask method relative to ciprofloxacin; type: physicochemical; procedure, shortened: as §2
[6] = Apparent solubility of the compound in phosphate buffer at pH 7.4 by shake flask method relative to ciprofloxacin; type: physicochemical; procedure, shortened: as §2

SMILES | efflux ratio [1] | Papp B→A [2] | fold change (FC) [3] | Papp A→B [4] | fold change (FC) [5] | fold change (FC) [6]
COC(=O)c1cn(C2CC2)c2cc(N3CCNCC3)c(F)cc2c1=O | 19 | 197 nm/s | 111 | 10.1 nm/s | 66 | 48
CC(C)OC(=O)c1cn(C2CC2)c2cc(N3CCNCC3)c(F)cc2c1=O | 7 | 352 nm/s | 0.5 | 46.9 nm/s | 0.5 | 0.5
CCCOC(=O)c1cn(C2CC2)c2cc(N3CCNCC3)c(F)cc2c1=O | 146 | 628 nm/s | 0.5 | 4.3 nm/s | 0.5 | 0.5
CCCCOC(=O)c1cn(C2CC2)c2cc(N3CCNCC3)c(F)cc2c1=O | 13 | 659 nm/s | 10 | 49.5 nm/s | 27 | 4
CCCCCCOC(=O)c1cn(C2CC2)c2cc(N3CCNCC3)c(F)cc2c1=O | 19 | 2640 nm/s |  | 139 nm/s |  | 
O=C(OCc1ccccc1)c1cn(C2CC2)c2cc(N3CCNCC3)c(F)cc2c1=O | 18 | 1160 nm/s |  | 64.2 nm/s |  | 
CCOC(=O)c1cn(C2CC2)c2cc(N3CCNCC3)c(F)cc2c1=O [CIPROFLOXACIN ETHYL ESTER] | 7 | 243 nm/s | 2 | 34.5 nm/s | 2 | 2
